Screens: PubChem, several laboratories
Rows were chosen to be rich in hits. Some 1.4% of all compounds tested hit in one or more screens of this group.
KLK5 inh = kallikrein 5 (human) inhibition | inhibition, % at 5 µM | 210,000 tested, 0.59% active | Q9Y337 | recombinant hK5, fluorogenic AMC substrate cleavage;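 active means inhibition of 40% or more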;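 further: 0% = enzyme controls without compound and 100% = no-enzyme blanks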
Calpain2 inh = calpain II (pig) inhibition | purified calpain II, fluorogenic peptide substrate, 30 min | inhibition, % at 16 µM | 220,000 tested, 0.37% active;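 active means inhibition above about 50%, limit read from the data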
thrombin 1536 = blocks human thrombin protease activity; alpha-thrombin, Boc-VPR-AMC fluorogenic substrate cleavage; inhibition, % at 5 µM; 220,000 tested, 0.26% active; P00734; AID 1046;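 active means inhibition at or above 40%; inactive means inhibition below 40%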;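 further: 0% = enzyme with no compound and 100% = wells without enzyme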
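Assay system: human alpha-thrombin enzyme. Reagent: Boc-VPR-AMC substrate, 15 µM final. Compound dosing: one concentration per compound, 5 µM, with 0.2% DMSO. Incubation: room-temperature reaction. Technique: AMC fluorescence, 355/460 nm. Measure: % inhibition relative to enzyme controls and enzyme-free blanks.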
FXIa inh 1536 = factor XIa (human) inhibition; purified FXIa, Boc-Glu-Ala-Arg-AMC fluorogenic substrate; inhibition, % at 5 µM; P03951; 220,000 tested, 0.14% active;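 active means inhibition of at least 40%; inactive means inhibition below 40%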;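 further: fluorescence of freed AMC excited at 355 nm; 0% = enzyme without compound and 100% = no enzyme blank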
FXIIa inh 1536 = blocks human coagulation factor XIIa protease activity | purified FXIIa, Boc-QGR-AMC fluorogenic substrate, 2 h | inhibition, % at 5 µM | 220,000 tested, 0.3% active; in the data active means inhibition above about 40%;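 further: 0% = enzyme with no compound and 100% = blank without enzyme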
Target sequence (P00748 20-372 limits assumed): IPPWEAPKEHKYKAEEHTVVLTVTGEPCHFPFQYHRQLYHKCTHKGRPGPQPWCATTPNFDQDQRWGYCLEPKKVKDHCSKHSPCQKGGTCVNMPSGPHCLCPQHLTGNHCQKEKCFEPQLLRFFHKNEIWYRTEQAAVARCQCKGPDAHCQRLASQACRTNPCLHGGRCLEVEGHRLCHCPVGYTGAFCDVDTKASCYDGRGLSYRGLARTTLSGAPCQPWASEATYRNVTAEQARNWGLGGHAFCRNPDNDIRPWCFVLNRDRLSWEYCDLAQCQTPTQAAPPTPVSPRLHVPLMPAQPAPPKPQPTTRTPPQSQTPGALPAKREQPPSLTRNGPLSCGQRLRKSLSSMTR
Target sequence (P00748 373-615 limits assumed): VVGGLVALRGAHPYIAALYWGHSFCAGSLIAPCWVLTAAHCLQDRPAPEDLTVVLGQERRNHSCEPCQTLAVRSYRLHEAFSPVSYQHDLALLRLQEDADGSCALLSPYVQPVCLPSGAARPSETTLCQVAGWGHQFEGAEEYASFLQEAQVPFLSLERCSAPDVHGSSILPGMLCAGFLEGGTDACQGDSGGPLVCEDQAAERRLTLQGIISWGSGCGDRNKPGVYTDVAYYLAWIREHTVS
Furin inhibitor = blocks human furin protease activity | purified furin, fluorogenic substrate cleavage | P09958 | inhibition, % at 20 µM or 30 µM | 220,000 tested, 0.061% active; in the data active means inhibition above about 25%
The depositor's hits bear a star; i = inactive; x = no result shown.

SMILES	KLK5 inh	Calpain2 inh	thrombin 1536	FXIa inh 1536	FXIIa inh 1536	Furin inhibitor
COc1ccc(CC2(CO)CCN(CC3=Cc4cc(Cl)ccc4OC3)CC2)cc1	0	12	-4	1	5	-27
O=C(CN(Cc1ccccc1)C(=O)CSc1nnc(COc2ccccc2)o1)NC1CCCC1	-3	22	-1	7	11	-17
CSc1nc(-c2ccccc2)nc(N2CCOCC2)c1C(C)=O	19	32	50*	29	35	-6
CCOc1ccc(-n2c(SCC(=O)Nc3cc(C)on3)nc3c([nH]c4ccccc43)c2=O)cc1	2	-10	-1	24	23	-21
COc1cc2c(cc1OC)-c1n[nH]c(=S)n1C(C)(C)C2	-1	-9	6	-1	8	-16
CCN(CC(O)Cn1c2ccccc2c2ccccc21)S(=O)(=O)c1ccc(F)cc1 (stereo not given)	-15	69*	2	-6	-9	-6
O=[N+]([O-])c1cc(C(F)(F)F)ccc1NCCc1c[nH]c2ccc(O)cc12	-4	52*	-8	-3	3	-16
O=C(O)c1cc(NN=Nc2ccc(Br)cc2)cc([N+](=O)[O-])c1	3	60*	5	6	10	-1
Cc1cc(C)c(C)c(S(=O)(=O)Nc2ccccc2C(=O)NCCCn2ccnc2)c1C	-6	-95	4	7	15	-6
Cc1ccccc1-n1ncc2c(SCC(=O)N3c4ccccc4CC3C)ncnc21 (stereo not given)	32	31	41*	20	26	-17
CC(C)(C)c1cc(C(=O)NCc2cc(F)cc3c2OCOC3)n(Cc2ccccc2)n1	-2	1	-4	0	4	-15
Cn1c(SCC(=O)Nc2cccc(C(=O)O)c2)nnc1-c1cc2cc(Br)ccc2o1	-27	-89	-2	-5	9	-19
O=C1C(Cl)=C(Nc2ccc(O)cc2)C(=O)c2ccccc21	22	14	22	22	31	2
O=C(Nc1nc(=O)[nH]s1)c1ccccc1	-1	57*	-4	-1	10	-25
COc1cc(NC(=O)c2n[nH]c(=O)c3ccccc23)cc(OC)c1	4	-34	1	1	9	-32
COC(=O)c1sccc1NC(=O)/C=C/c1c(Cl)cccc1Cl	-6	-133	2	22	40*	-14
COc1ccc(SC[C@H](CC(C)C)N2CCN(CCc3ccccc3)CCC2=O)cc1	3	14	0	0	5	-22
O=C(NCCO)C(=O)c1c(-c2ccccc2)cc2ccccn12	3	-18	2	0	13	-19
Cc1ccc(NCCC(=O)c2ccc(Cl)cc2)cc1C	47*	21	8	4	13	-11
Cc1cc(NS(=O)(=O)c2ccc(NC(=S)NC(=O)c3ccccc3)cc2)no1	-17	14	2	0	11	0
O=[N+]([O-])c1ccccc1CNc1ccc(F)c(Cl)c1	-12	26	-4	7	14	-21
O=C(O)Cc1sc(Nc2ccc(F)cc2)nc1-c1cccs1	6	18	2	2	10	-3
Cn1cc(C(=O)c2ccc(Cl)cc2Cl)cc1C(=O)N/N=C(\N)COc1ccc(F)cc1	-111	-47	76*	-1	9	8
CCC(C)NCCOc1cc(C)cc(C)c1C (stereo not given)	31	8	56*	35	x	-10
O=C(COC(=O)Cn1cnc2ccccc2c1=O)Nc1cc(Cl)ccc1[N+](=O)[O-]	-8	4	65*	9	10	-9
SMILES	KLK5 inh	Calpain2 inh	thrombin 1536	FXIa inh 1536	FXIIa inh 1536	Furin inhibitor
CC(=O)OC1COC(OC2C(O)C(C)OC(OC3C(OC4CCC5(C)C(CCC6(C)C5CC=C5C7CC(C)(C)CCC7(C(=O)O)CCC56C)C4(C)CO)OCC(O)C3O)C2O)C(O)C1OC(C)=O (stereo not given)	4	-71	3	4	11	-40
CCCNC(=O)CN1C(=O)NC(CCSC)C1=O (stereo not given)	-6	11	-4	-4	2	-14
COC(=O)C1CC(=O)c2ccsc2C1 (stereo not given)	30	17	49*	-1	9	-6
NC(=O)c1c(NC(=O)Cn2nc(C(=O)O)c3ccccc3c2=O)sc2c1CCCC2	34	-7	99*	21	32	-4
COc1cccc(/C=N/NC(=O)c2ccc([N+](=O)[O-])cc2Cl)c1O	-29	13	-4	3	12	-8
Cn1nnnc1SCC(=O)N1CCc2ccccc2C1	59*	7	25	11	35	-25
NC(=O)c1c(NC(=O)Cn2nc(C(=O)O)c3ccccc3c2=O)sc2c1CCC2	6	5	4	0	12	-24
NS(=O)(=O)c1ccc(Cl)cc1[N+](=O)[O-]	17	3	22	41*	46*	-3
Cc1noc(C)c1COc1ccc(C(=O)OCc2nnc(-c3ccc(Cl)cc3)o2)cc1	-17	51*	-1	-5	2	-7
CC(C)N1CCC(N2CCN(Cc3ccc(-c4ccc(Cl)cc4)o3)CC2CCO)CC1 (stereo not given)	x	-9	-4	-2	6	-13
COc1cccc2c1OC1(C)CC2NC(=O)N1c1cccc(C(=O)N2CCN(c3ccccc3)CC2)c1 (stereo not given)	0	-7	1	-3	16	-17
COc1cc(/C=N/Nc2nc(Nc3ccccc3)nc(N3CCOCC3)n2)ccc1OC(=O)c1ccco1	-8	-112	4	-4	3	-24
O=C(Nc1ccc(N2CCCC2)c(Cl)c1)c1ccc([N+](=O)[O-])cc1	-20	13	-10	5	7	-12
CC12CCC(c3c(C(=O)Nc4nccs4)nn(-c4ccccc4)c31)C2(C)C (stereo not given)	52*	6	14	12	22	-6
Cc1ccccc1N1C(=S)NC2c3ccccc3OC1(C)C2C(=O)N(C)C (stereo not given)	-16	-13	2	-1	-1	-27
CCOc1cc(C2NC(=O)NC(O)(C(F)(F)F)C2C(=O)c2ccc(Cl)cc2)ccc1O (stereo not given)	28	13	54*	8	27	-11
Cc1ccc(C)c(NC(=O)C(=O)NCCc2c[nH]c3ccccc23)c1	-3	-18	-6	-5	2	-27
O=C(NCCCn1ccnc1)c1ccccc1NS(=O)(=O)c1ccc(F)c(F)c1	86*	1	17	4	-5	-12
O=C(CN(CCO)c1ccccc1)Nc1ccc(Cl)c(S(=O)(=O)N2CCOCC2)c1	0	-1	-4	-2	3	-17
O=C(O)c1cc(N/N=C/C=C/c2ccccc2)ccc1Cl	4	-67	4	0	9	-1
COc1cc(OC)c(OC)cc1/C=N/NC(=O)CCc1c(C)n[nH]c1C	20	-59	-6	-17	2	-21
CC12CCC(c3c(C(=O)O)nn(-c4ccccc4)c31)C2(C)C (stereo not given)	12	13	-3	3	5	-8
CCOc1ccc(NS(=O)(=O)c2ccc(NC(=S)NC(=O)C(C)C)cc2)cc1	52*	35	7	1	15	-6
COc1ccc(-c2nnc(SCC(N)=O)n2N)cc1	-6	-22	5	0	10	-14
